Compound activity: PubChem BioAssay, Sanford-Burnham Center for Chemical Genomics
HKDC1 inh: HKDC1 hexokinase inhibitors, primary screen, biochemical, fluorescence, uHTS. recombinant HKDC1, G6PDH/diaphorase resazurin coupled fluorescence. inhibition, % at 20 µM. hit rate 0.16% among 340,000. AID 493160, 2011;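 active = inhibition above about 35% when tested at 20 µM, limit read from the data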;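 also: plate controls were DMSO wells with enzyme for no effect and DMSO wells lacking enzyme for full effect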
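Incubation: 90 min at room temperature in dark / Material: recombinant HKDC1 (HK5) hexokinase enzyme, produced in-house / Quantity: enzyme 5 µg/mL final / Compound: one dose of 20 µM, 1% DMSO / Reagent: glucose and ATP substrates / Buffer or medium: Tris pH 8.0 buffer with MgCl2, Tween-20, BSA, BME / Technique: resorufin fluorescence at 613 nm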
LMPTP block: LMPTP phosphatase inhibitors, primary screen, biochemical, fluorescence intensity, uHTS; inhibition, % at 20 µM; hit rate 0.22% among 360,000; recombinant LMPTP-A, OMFP fluorogenic substrate; AID 651560, 2012; Low molecular weight phosphotyrosine protein phosphatase (Homo sapiens), P24666;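 active = compounds that cut the enzyme signal by at least half of the control window in the single-dose screen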;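 also: plate controls were DMSO wells with enzyme plus substrate for no effect and substrate without enzyme for full effect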
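Test system – LMPTP-A enzyme · Amount – LMPTP-A at 0.625 nM final in the reaction · Buffer or medium – Bis-Tris pH 6.0, DTT, detergent · Reagent – OMFP 400 µM · Doses – single 20 µM dose · Schedule – reaction 50 min, room temperature, dark · Detection – fluorescence intensity of OMFP turnover product · Evaluation – percent inhibition versus substrate-only and uninhibited controls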
STEP inh: STEP phosphatase inhibitors, primary screen, biochemical, fluorescence intensity, uHTS. hit rate 0.25% among 360,000. inhibition, % at 20 µM. AID 588621, 2011. recombinant STEP, OMFP fluorogenic substrate;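 active = inhibition at 20 µM, scaled per plate between control wells, above about 37%, limit read from the data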;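 also: 0% = DMSO with enzyme and substrate and 100% = substrate only without enzyme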
Target sequence (P54829 whole entry, looked up): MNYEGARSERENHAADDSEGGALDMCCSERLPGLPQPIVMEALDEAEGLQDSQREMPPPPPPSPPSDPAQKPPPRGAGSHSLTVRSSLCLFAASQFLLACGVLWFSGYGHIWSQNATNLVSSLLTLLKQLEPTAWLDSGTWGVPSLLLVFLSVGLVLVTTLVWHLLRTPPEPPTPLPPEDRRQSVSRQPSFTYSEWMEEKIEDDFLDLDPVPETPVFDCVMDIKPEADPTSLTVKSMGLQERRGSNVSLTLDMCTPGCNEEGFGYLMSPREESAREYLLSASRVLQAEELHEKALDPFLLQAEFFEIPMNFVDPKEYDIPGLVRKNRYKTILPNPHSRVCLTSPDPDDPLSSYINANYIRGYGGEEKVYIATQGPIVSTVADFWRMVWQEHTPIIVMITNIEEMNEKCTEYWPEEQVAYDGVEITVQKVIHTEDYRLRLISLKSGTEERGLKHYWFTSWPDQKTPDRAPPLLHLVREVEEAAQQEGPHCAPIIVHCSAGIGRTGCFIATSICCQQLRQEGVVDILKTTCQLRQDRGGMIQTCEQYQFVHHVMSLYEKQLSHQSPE
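Test system: STEP tyrosine phosphatase / Reagent: OMFP at 25 µM / Doses: 20 µM, 1% DMSO / Read-out: percent inhibition scaled to no-enzyme and uninhibited-enzyme controls, plate-pattern corrected / Detection: FITC-channel fluorescence of OMFP product / Medium: Bis-Tris buffer pH 6.0, 2.5 mM DTT, 0.005% Tween 20 / Schedule: 20 min at room temperature, dark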
Scp-1 inhibitor: Scp-1 phosphatase inhibitors, primary screen, biochemical, colorimetric, uHTS; Carboxy-terminal domain RNA polymerase II polypeptide A small phosphatase 1 (Homo …; Recombinant Scp1, phosphopeptide, malachite green phosphate absorbance; inhibition, % at 20 µM; hit rate 0.88% among 340,000;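 active = inhibition above about 50% at 20 µM, limit read from the data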;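 also: plate controls were DMSO wells with enzyme for no effect and wells lacking enzyme for full effect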
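assay system = SCP-1 phosphatase catalytic domain, residues 76-261 | buffer or medium = 50 mM Tris acetate pH 5.5, 0.005% Tween-20, 10 mM MgCl2 | incubation = enzyme reaction 45 min at room temperature, colour 5 min, stabilisation 30 min | signal = Phosphate-binding colour reagent, absorbance read at 630 nm | measure = % inhibition at 20 µM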
SUMO1-SIM PPI: modulators of SUMO1 protein-protein interactions, primary screen, biochemical, uHTS; SUMO1 binding to a labelled peptide, TR-FRET, 1 h; inhibition, % at 20 µM; hit rate 0.33% among 360,000; in the data active = inhibition above about 37%
Target sequence (P63165 whole entry, looked up): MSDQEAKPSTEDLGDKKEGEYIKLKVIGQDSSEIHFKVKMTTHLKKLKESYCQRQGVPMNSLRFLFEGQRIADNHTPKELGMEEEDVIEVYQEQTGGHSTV
DNMT1 block: human DNMT1 methyltransferase inhibitors, primary screen, biochemical, molecular beacon, fluorescence, HinP1I cleavage, uHTS; hit rate 0.83% among 360,000; inhibition (reported as % activation of signal), % at 10 µM; AID 588458, 2011; DNA (cytosine-5)-methyltransferase 1 (Homo sapiens), P26358; in the data active = inhibition above about 50%
Scp-1 conf: Scp-1 phosphatase inhibitors, retest, confirmation, biochemical, colorimetric, single concentration; shares compounds with Scp-1 inhibitor; recombinant SCP-1 catalytic domain, phosphate release, malachite green absorbance; inhibition, % at 20 µM; hit rate 61% among 2,500;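 also: plate controls were DMSO with enzyme for no effect and buffer wells lacking enzyme for full effect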
Scp-1 MG ctr: colorimetric readout interference by compounds, confirmation, artefact control for Scp-1 inhibitor project, biochemical, single concentration; shares compounds with Scp-1 inhibitor; Colorimetric interference counterscreen, malachite green absorbance 630 nm; apparent inhibition (interference), % at 20 µM; 2,500 tested, under 10 active; AID 540313, 2011;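 also: compounds added after enzyme reaction finished so only phosphate colour detection is probed; plate controls were DMSO wells with completed Scp-1 reaction for no effect and substrate wells lacking enzyme for full effect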
Scp-1 Tm shift: Scp-1 binding by thermal shift, confirmation, orthogonal assay for Scp-1 inhibitor project, biophysical, differential scanning fluorimetry; AID 540329, 2011; Recombinant SCP1, Sypro Orange thermal shift Tm; shares compounds with Scp-1 inhibitor; thermal shift relative to vanadate control, % at 40 µM; hit rate 25% among 1,500;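 active = substances whose mean melting-temperature shift, as a percentage of the reference inhibitor's shift, reaches about 5.3%, limit read from the data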;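 also: 0% = Tm of DMSO wells and 100% = Tm with sodium orthovanadate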
DNMT1 inh conf: DNMT1 methyltransferase inhibitor retest, confirmation, biochemical, molecular beacon, fluorescence, single concentration; shares compounds with DNMT1 block; AID 602385, 2012; hit rate 8% among 2,300; inhibition, % at 10 µM; DNMT1 molecular beacon HinP1I cleavage;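 active = average inhibition of at least 30% in the single-concentration confirmation test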
DNMT1 interf: beacon fluorescence artifact counter-screen. shares compounds with DNMT1 block. DNMT1 molecular beacon spectral interference counterscreen, fluorescence 485/520. activation (fluorescence interference), % at 10 µM. hit rate 1% among 2,300. AID 602387;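 active = activation of at least 30% at 10 µM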;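 also: DNMT1 catalytic domain with a HinP1I cleavage step and a FAM/dabcyl DNA beacon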
STEP inh conf: STEP phosphatase inhibitor hit confirmation, biochemical, fluorescence intensity, single concentration | hit rate 32% among 520 | AID 623866, 2012 | recombinant STEP, OMFP fluorogenic substrate | shares compounds with STEP inh | inhibition, % at 20 µM; call rule not given here;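 also: 0% = enzyme with substrate plus DMSO and 100% = substrate without enzyme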
Numbers without * were called inactive; . = not tested or not shown. A selection: hits, their analogues and other compounds. The true share with any hit is near 1.8%.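 The calls were made as follows, unless noted: active = inhibition of at least 30% at 20 µM; inactive = the rest.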

SMILES	HKDC1 inh	LMPTP block	STEP inh	Scp-1 inhibitor	SUMO1-SIM PPI	DNMT1 block	Scp-1 conf	Scp-1 MG ctr	Scp-1 Tm shift	DNMT1 inh conf	DNMT1 interf	others
CCN(CC)c1ccc(/C=N/NC(=O)c2ccc([N+](=O)[O-])cc2)cc1	-13	1	1	-1	-11	12	.	.	.	.	.
Cc1c(NC(=S)NC(=O)c2ccccc2)c(=O)n(-c2ccccc2)n1C	-4	-1	-1	-11	-1	-3	.	.	.	.	.
O=C1[C@H]2[C@@H](C3CC3)N3C(=O)CN(Cc4ccccn4)C(=O)[C@@]3(Cc3ccccc3)[C@H]2C(=O)N1c1ccccc1	1	-2	-2	5	-2	0	.	.	.	.	.
COc1cccc(-c2ncc3ccccc3c2COC(=O)N(C)C)c1	-7	0	0	-6	-14	-1	.	.	.	.	.
COc1ccc(-c2coc3c(C(=O)NCCN(C)C)cccc23)c(C)c1	.	0	2	.	-1	-3	.	.	.	.	.
NC(=O)c1nc[nH]c1C(=O)Nc1cccc(NC(=O)c2cccc(C(F)(F)F)c2)c1	-2	-1	1	-5	3	10	.	.	.	.	.
COc1ccccc1N1CCN(S(=O)(=O)CCNC(=O)C2CCCC2)CC1	0	0	1	6	1	0	.	.	.	.	.
CCCCn1c(N)c(-c2nc3ccccc3o2)c2c([N+](=O)[O-])nn(C)c(=O)c21	12	55*	58*	93*	-7	87*	68*	-8	3	0	-1	STEP inh conf=23
CCOc1ccc2nc(N3C(=O)CNC3=S)sc2c1	-1	-1	-2	-11	3	3	.	.	.	.	.
CN(CC(=O)Nc1ccc(N2CCOCC2)cc1)C(=O)c1ccc(CS(C)(=O)=O)cc1	2	-2	-4	6	-3	-1	.	.	.	.	.
COc1cccc2cc(C(=O)NNC(=O)c3ccc(Br)cc3)c(=O)oc12	22	44	82*	99*	-11	7	55*	-13	0	.	.	STEP inh conf=0
O=C1/C(=C/c2ccco2)CCc2ccccc21	7	0	1	-10	-19	-4	.	.	.	.	.
C=C(C(=O)O)C1CCC2(C)CCCC(C)(O)C2C1 (stereo not drawn)	-2	-1	0	36	6	3	.	.	.	.	.
O=C(NNC(=O)c1cc2cc3ccccc3nc2s1)c1ccc(F)cc1	6	32	97*	105*	-5	11	68*	-13	-4	.	.	STEP inh conf=4
Cc1ccc(OCc2ccc(C(=O)O)o2)cc1C	0	-3	2	30	-5	2	.	.	.	.	.
O=C(O)CSc1sc(=S)sc1SCC(=O)O	0	1	58*	76*	-12	-2	10	-11	.	.	.	STEP inh conf=14
Cc1ccc(C(=O)NNC(=O)CSc2nnc3c(n2)[nH]c2ccc(F)cc23)cc1	7	52*	56*	67*	7	105*	76*	-12	-20	5	-1	STEP inh conf=-5
COc1cccc(Nc2nn3c(=O)c4ccccc4nc3s2)c1	2	18	82*	60*	-8	19	58*	-2	6.1*	.	.	STEP inh conf=47*
O=C1Nc2ccc3sc4ccccc4c3c2C1=O	11	77*	96*	93*	55*	24	79*	-9	8.0*	.	.	STEP inh conf=53*
CSc1ccc(CN2CCN(S(=O)(=O)Cc3ccccc3)CC2)cc1	-3	0	0	-3	5	1	.	.	.	.	.
O=C(/C=C/c1cccc([N+](=O)[O-])c1)Nc1ccc(NC(=O)c2cccs2)cc1	-1	56*	45*	75*	0	44	74*	-10	15*	.	.	STEP inh conf=18
CSc1ccc(CCNS(=O)(=O)c2csc(C(N)=O)c2)cc1	-3	0	0	-4	32	-2	5	-2	.	.	.
